We go through 3 compounds from paper PMC4835239 (Leukemia & lymphoma, 2015).

“Also recorded” adds a separate entry of the source.

For one data set, the system named is myeloma cells. The settings on record: bortezomib; cited from earlier work.
The subject of data set [1] is CLL cells. The following applies: bortezomib; cited from earlier work.
For another data set, the system named is CLL. The settings on record: patients with CLL; cited from earlier work.
Data set [2] has as its system CLL cells. The following applies: cited from earlier work.
The subject of data set [3] is relapsed/refractory CLL or small lymphocytic lymphoma (SLL). The data set is described as follows: Response assessment by IWCLL 2008 criteria. The class given is in vivo, human. The settings on record: all patients.
The test system of data set [4] is patients with relapsed/refractory CLL or small lymphocytic lymphoma (SLL). The experiment in a line: Phase I dose-escalation trial: toxicity assessment. The class given is in vivo.
In data set [5] the test system is chymotrypsin-like proteasome activity of CLL cells. The data set is described as follows: Proteasome activity assay in CLL cells from patient samples. The class given is in vivo, human. The essentials:
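Chymotrypsin-like proteasome activity was measured in CLL cells from patient whole blood with a validated commercial assay. Samples were taken at screening, pre- and post-dose day 1, pre-dose day 2, and pre- and post-dose days 8 and 9 of cycle 1. Dosing was a 30-min IV infusion, 20 mg/m2 on days 1–2, then 27, 36, 45 or 56 mg/m2 by cohort from day 8.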

Regarding `O=c1c(O)c(-c2ccc(O)c(O)c2)oc2cc(O)cc(O)c12` [quercetin], the “Level of quercetin required to inhibit apoptosis” value is given as 40 μm in the data set with myeloma cells and 20 μm with CLL cells [1].
Regarding `CC(C)C[C@H](NC(=O)[C@H](Cc1ccccc1)NC(=O)c1cnccn1)B(O)O` [bortezomib], the Objective clinical responses result in the data set on CLL was “no objective clinical responses”.
Consider `CC(C)C[C@H](NC(=O)[C@H](CCc1ccccc1)NC(=O)CN1CCOCC1)C(=O)N[C@@H](Cc1ccccc1)C(=O)N[C@@H](CC(C)C)C(=O)[C@@]1(C)CO1` [Carfilzomib], for which, in the data set on CLL cells [2], the “Cytotoxicity against CLL cells in vitro” value is recorded as “significant cytotoxicity”. For the same compound, in the data set on CLL cells [2] (human versus fetal bovine serum), the “Effect of human serum on cytotoxic activity against CLL cells” value is “unaffected by human serum”. Besides, in data set [3], the “Objective partial or complete responses (IWCLL 2008)” value is given as “No objective partial or complete responses were observed”. For the same compound, the “Maximum tolerated dose (MTD)” value in data set [4] (doses up to 56 mg/m^2 twice weekly for 3 weeks of a 4 week cycle) is recorded as “No maximum tolerated dose of carfilzomib was identified”. Moreover, in data set [4] (grade 3, total n=19), the “Dyspnea, incidence” value is recorded as 1 number of patients and the “Febrile neutropenia, incidence” value was 1 number of patients. Moreover, the “Grade of electrolyte disturbances” value in data set [4] (human, in vivo) is recorded as not above 2 grade. The “Infusion reaction or tumor lysis syndrome” value in data set [4] (in vivo) is given as “No patient experienced an infusion reaction or tumor lysis syndrome”. Besides, the Chymotrypsin-like proteasome activity result in data set [5] (by 24 hours after dosing) is recorded as “partially recovered; also recorded: recovered partially”. For the same compound, the Chymotrypsin-like proteasome activity entry in data set [5] (by day 8) is “rebound higher than pretreatment levels; also recorded: completely”.
